PAFAH1B3 FP inh = blocks human PAF acetylhydrolase 1B catalytic subunit 3. Q15102. recombinant PAFAH1B3, FP-rhodamine probe, fluorescence polarization. inhibition, % at 3.39 µM. 0.28% of 340,000 active. AID 492972;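 active means inhibition above the screen-wide average of all tested compounds plus 3 SD, cut at about 25% in these data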;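 further: 0% = enzyme with DMSO only and 100% = wells lacking PAFAH1B3 protein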
Target sequence (Q15102 whole entry, looked up): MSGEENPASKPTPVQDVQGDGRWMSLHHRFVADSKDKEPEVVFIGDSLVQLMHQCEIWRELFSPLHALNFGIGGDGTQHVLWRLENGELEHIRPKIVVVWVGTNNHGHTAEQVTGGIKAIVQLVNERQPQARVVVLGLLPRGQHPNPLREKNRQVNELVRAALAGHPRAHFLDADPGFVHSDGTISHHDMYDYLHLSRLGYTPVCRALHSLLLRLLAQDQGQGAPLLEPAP
pPAFAH inh = inhibitors of human plasma PAF acetylhydrolase (pPAFAH); AID 463082; recombinant pPAFAH, FP-rhodamine probe fluorescence polarization; 1.5% of 330,000 active; Q13093; inhibition, % at 3.39 µM;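 active means inhibition above the mean inhibition across the screen plus 3 SD, cut at about 25% in these data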;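 further: inhibitors block binding of the rhodamine activity-based probe so polarization drops; 0% = enzyme with DMSO and 100% = wells lacking pPAFAH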
GRIN3A LBD mod = NR3A (human) ligand-binding domain modulation; NR3A LBD differential scanning fluorimetry, Tm shift; 0% = protein alone, 100% = glycine-bound protein; AID 1259313; 2.5% of 340,000 active; Tm shift relative to glycine control, % at 25 µM;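 active means melting temperature shift of at least 10% of the positive control shift, at one fixed dose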
PAFAH2 FP inh = PAFAH2 (human) inhibition; Q99487; recombinant PAFAH2, FP-rhodamine activity probe, fluorescence polarization; inhibition, % at 3.39 µM; 0.99% of 340,000 active; AID 492956;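 active means inhibition above the mean over all tested compounds plus 3 SD, cut at about 30% in these data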;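 further: inhibitors block probe labeling of enzyme so polarization drops; 0% = enzyme with DMSO and 100% = wells lacking PAFAH2 protein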
PAFAH1B2 FP inh = blocks human PAF acetylhydrolase 1b catalytic subunit 2; P68402; recombinant PAFAH1B2, FP-rhodamine activity probe, fluorescence polarization; inhibition, % at 3.39 µM; 1.2% of 340,000 active;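 active means inhibition above the mean of all tested compounds plus 3 SD, cut at about 24% in these data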;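 further: 0% = enzyme with DMSO and 100% = wells lacking PAFAH1B2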
Target sequence (P68402 whole entry, looked up): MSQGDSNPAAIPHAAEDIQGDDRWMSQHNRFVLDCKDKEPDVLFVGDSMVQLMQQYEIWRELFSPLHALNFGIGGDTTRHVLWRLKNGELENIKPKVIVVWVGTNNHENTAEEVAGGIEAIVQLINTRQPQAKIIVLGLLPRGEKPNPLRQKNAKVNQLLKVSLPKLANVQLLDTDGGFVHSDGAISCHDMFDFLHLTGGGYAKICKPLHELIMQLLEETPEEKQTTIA
UCH37 DUB inh = blocks the human deubiquitinase UCH37; Q9Y5K5; purified proteasome/UCH37, Ub-AMC cleavage fluorescence; inhibition, % (no concentration beside the values); 0.33% of 330,000 active;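 active means mean inhibition over replicate wells above about 20%, limit read from the data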;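 further: 0% = compound-free wells with enzyme and 100% = wells lacking proteasome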
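Signal – fluorescence, ex 355 nm, em 460 nm · System – Proteasome-bound UCH37 · Input – 0.15 nM proteasome as dispensed · Timing – 30 min preincubation with enzyme, 25 min cleavage at room temperature · Read-out basis – percent inhibition of cleavage signal versus uninhibited and no-proteasome wells · Medium – Tris-HCl pH 7.4 with ATP-MgCl2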
Numbers without * were called inactive; i = inactive; . = no result given. The list is not random: actives were taken first. Their share in the collection is about 4.8%.

SMILES | PAFAH1B3 FP inh | pPAFAH inh | GRIN3A LBD mod | PAFAH2 FP inh | PAFAH1B2 FP inh | UCH37 DUB inh
CCOC(=O)c1c(NC(=O)Nc2ccc(Cl)cc2)sc(C)c1C | 1 | 2 | 1 | -8 | 0 | -11
CC(C)(C)OC(=O)n1cc(C=NNC(=O)c2ccco2)c2ccccc21 | . | . | . | . | . | 2
CCOc1cc(C=NNC(=O)NN=Cc2ccc(O)c(OCC)c2)ccc1O | . | . | . | . | . | 8
O=C(NN=Cc1ccc([N+](=O)[O-])o1)c1ccccc1NS(=O)(=O)c1cccs1 | . | . | . | . | . | 16
Cc1[nH]c2ccccc2c1N=Nc1cccc(C(=O)O)c1 | 8 | 5 | -4 | 7 | 2 | 16
O=S(=O)(Nc1ccc(-n2cccc2)cc1)c1ccc(F)cc1 | 10 | 20 | -10 | -9 | 6 | 2
CC(=O)Nc1ccc(NC(=O)c2ccc(Cl)c(S(=O)(=O)N3CCc4ccccc43)c2)cc1 | 6 | . | 13* | -1 | 2 | 0
COc1ccc(C2CC(c3ccccc3C(F)(F)F)=NN2c2ccc(S(N)(=O)=O)cc2)cc1 (stereo not given) | 5 | 26* | 18* | 6 | 2 | i
CC(=NNC(=O)C1CC1)c1cccc(NC(=O)c2cccc(Cl)c2)c1 | . | . | . | . | . | 0
O=C(NN=Cc1ccc(O)c(O)c1O)/C(=C/c1ccc([N+](=O)[O-])cc1)NC(=O)c1ccccc1 | . | . | . | . | . | 8
CCOC(=O)N1CCN(C(=O)COc2cc(=O)n(C)c3ccccc23)CC1 | -8 | 1 | -2 | -4 | 1 | 2
O=S(=O)(c1ccc(Cl)cc1)N1CCC(n2cccc2)CC1 | 2 | 4 | 2 | 1 | 29* | 2
Cc1ccc(C=Nn2c(COc3ccccc3)n[nH]c2=S)s1 | . | . | . | . | . | 6
O=C(/C=C/c1cccc([N+](=O)[O-])c1)NCCSCc1ccc(Cl)cc1 | -5 | 6 | 5 | 5 | 17 | 0
COc1ccccc1CNC(=O)C(Cc1c[nH]c2ccccc12)NC(=O)OCc1ccccc1 (stereo not given) | -5 | 7 | -3 | -5 | 5 | 7
O=C(CC1SC(=Nc2ccccc2)N(CCCO)C1=O)Nc1ccc(Cl)cc1 (stereo not given) | 1 | -5 | -7 | 2 | 6 | 2
Cc1ccc(C(=O)CCC(=O)OCC(=O)Nc2ccccc2SCC#N)cc1 | 11 | 27* | 0 | 0 | 0 | 5
O=C1CNC(=S)N1Cc1ccc(F)cc1 | 1 | 3 | 72* | 2 | 5 | 1
CCCC1C2C(=O)N(c3ccccc3OC)C(=O)C2ON1c1ccccc1 (stereo not given) | 2 | 11 | 20* | 0 | 1 | 6
O=C(N/C(=N\O)c1ccccc1)Nc1ccc(Cl)cc1 | 5 | 6 | 23* | 5 | 2 | .
COc1ccc(C(=O)Nc2ccc(NC(=O)c3cccs3)c(OC)c2)cc1Cl | 4 | 3 | 33* | 0 | -1 | -191
CSc1ncc(Cl)c(C(=O)Nc2ccc(S(=O)(=O)Nc3nccc(C)n3)cc2)n1 | 7 | 2 | 13* | -3 | 0 | 6
O=C(CSc1ccc(Br)c2cccc(Cl)c12)Nc1ccc(S(=O)(=O)Nc2nccs2)cc1 | 12 | 15 | 13* | 7 | 3 | 4
Cc1nn(-c2ccccc2)c(Cl)c1/C=C1\SC(=S)N(CCCCCC(=O)O)C1=O | 12 | 28* | 2 | 7 | 3 | 13
CC(C=NNC(=O)CNc1n[nH]c(=O)[nH]c1=O)c1ccccc1 (stereo not given) | . | . | . | . | . | 2
SMILES | PAFAH1B3 FP inh | pPAFAH inh | GRIN3A LBD mod | PAFAH2 FP inh | PAFAH1B2 FP inh | UCH37 DUB inh
O=C(CC1C(=O)N(c2ccc(Cl)cc2)C(=S)N1CCc1ccncc1)Nc1ccc(F)cc1 (stereo not given) | 10 | 1 | 29* | -12 | 4 | 5
CCc1ccc(-c2cc(C(=O)Nn3cnnc3)c3ccccc3n2)cc1 | 5 | -4 | -15 | -5 | 72* | 1
CC(CC(=O)NCCN1CCOCC1)=NNC(=O)c1ccncc1 | . | . | . | . | . | 3
O=C(NNC(=O)c1cc2ccccc2cc1O)Nc1ccc(F)cc1F | 29* | 26* | -2 | -8 | 6 | -38
CC(=O)Nc1cccc(C(=O)N/N=C/c2c[nH]c3ccccc23)c1 | 9 | 2 | 30* | 6 | 4 | .
COc1ccc(C)cc1NCc1cc(=O)oc2cc(-c3ccccc3)c(O)cc12 | 3 | 19 | 20* | -3 | -2 | 4
CC(C)(C)OC(=O)N1CCC(CC2CC(c3cccc(Br)c3)=NO2)(C(=O)NCC2CCCCC2)CC1 (stereo not given) | -7 | 8 | 1 | -8 | 1 | 4
Cc1cn(S(=O)(=O)c2cc(Br)ccc2Br)cn1 | 3 | -2 | 10* | -1 | 0 | -1

Screening data (PubChem)
